APJ antagonist – antagonists of human APJ apelin receptor; CHO-K1 APJ beta-arrestin complementation, luminescence; inhibition, % at 20 µM; 0.32% of 330,000 active; AID 2521;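 active = inhibition above about 40% at 20 µM, limit read from the data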;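 also: cells challenged with 10 nM apelin-13 agonist together with compound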
APJ agonist – agonists of human APJ apelin receptor | AID 2520 | 0.11% of 330,000 active | P35414 | activation, % at 20 µM | CHO-K1 APJ PathHunter beta-arrestin, luminescence; 0% DMSO wells, 100% apelin;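 active = activation more than six SD over the plate average, tested at 20 µM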
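Test system – PathHunter CHO-K1 APJ (AGTRL-1) beta-arrestin reporter cells · Input – 1000 cells/well · Compound – single test compound dose, 20 µM final, 1% DMSO · Times – compound stimulation 90 min at 25 °C, detection 60 min · Technique – beta-gal luminescence · Read-out basis – APJ–arrestin association signal · Control set – negative DMSO alone, positive Apelin-13 at 10 nM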
CXCR6 block – inhibitors of human CXCR6 receptor | O00574 | CHO-K1 PathHunter CXCR6 beta-arrestin, luminescence | inhibition, % at 20 µM | 0.36% of 360,000 active | AID 602244; in the data active = inhibition above about 34%, passing the limit was not always enough;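 also: antagonist mode with CXCL16 agonist at 10 nM final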
Target sequence (O00574 whole entry, looked up): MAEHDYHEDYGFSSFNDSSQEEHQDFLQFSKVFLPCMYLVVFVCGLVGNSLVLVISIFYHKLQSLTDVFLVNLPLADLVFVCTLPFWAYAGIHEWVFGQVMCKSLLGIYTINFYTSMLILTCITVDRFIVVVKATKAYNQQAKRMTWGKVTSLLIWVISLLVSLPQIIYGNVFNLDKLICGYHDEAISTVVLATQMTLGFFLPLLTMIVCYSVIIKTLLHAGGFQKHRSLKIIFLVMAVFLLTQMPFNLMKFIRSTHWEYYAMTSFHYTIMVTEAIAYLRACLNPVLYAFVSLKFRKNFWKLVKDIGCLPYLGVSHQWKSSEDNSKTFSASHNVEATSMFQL
CCR6 antag – CCR6 (human) receptor antagonism. CHO-K1 CCR6 PathHunter beta-arrestin, luminescence, CCL20-stimulated. 0.49% of 340,000 active. inhibition, % at 20 µM. P51684;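 active = compounds whose inhibition of the agonist-driven luminescence signal at 20 µM reaches about 50%, limit read from the data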;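 also: cells stimulated with CCL20 at 14 nM final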
EBI2 block – antagonists of human EBI2 receptor | inhibition, % at 5 µM | 0.81% of 360,000 active | EBI2 beta-arrestin recruitment, luminescence, 7a,25-OHC stimulated | AID 651636 | P32249; in the data active = inhibition above about 38%;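 also: enzyme fragment complementation signal reports receptor beta-arrestin coupling in cells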
Target sequence (P32249 whole entry, looked up, the tested form may be a part): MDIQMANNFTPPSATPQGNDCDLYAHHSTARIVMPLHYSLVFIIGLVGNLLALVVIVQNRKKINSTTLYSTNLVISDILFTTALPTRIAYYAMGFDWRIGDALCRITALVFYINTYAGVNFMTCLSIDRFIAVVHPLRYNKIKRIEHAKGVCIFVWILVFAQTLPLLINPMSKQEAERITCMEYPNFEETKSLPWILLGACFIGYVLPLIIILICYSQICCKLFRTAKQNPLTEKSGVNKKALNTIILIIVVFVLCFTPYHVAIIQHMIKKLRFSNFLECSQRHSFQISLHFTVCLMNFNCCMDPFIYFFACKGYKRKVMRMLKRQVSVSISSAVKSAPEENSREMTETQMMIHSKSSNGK
H9c2 TAG inh – triacylglycerol accumulation inhibition | H9c2 cells, Nile Red lipid (TAG) fluorescence; cells loaded with 200 µM oleic acid | inhibition, % at 12.5 µM | 0.66% of 230,000 active | AID 651582;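 active = pattern-corrected inhibition of lipid staining of at least 50% with the nuclear-stain viability signal not falling by more than 50%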
H9c2 TAG conf – triacylglycerol accumulation inhibition, confirmation | shares compounds with H9c2 TAG inh | H9c2 lipid accumulation, Nile Red fluorescence; cells loaded with 200 µM oleic acid | inhibition, % at 12.5 µM | 71% of 990 active | AID 651629;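 active = mean inhibition across replicates of 40% or more; inactive = mean inhibition below 40%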
Each line names hits and unclear results; the compound was inactive in the other large screens (follow-up assays come after a bar, where shown). Compounds with a hit are over-represented: about 1.9% of the library has one in this group of screens.

COc1cc2ccccc2cc1C(=O)N/N=C/c1cccs1	H9c2 TAG inh 55 (no result: APJ antagonist, APJ agonist, CCR6 antag) | H9c2 TAG conf 64
COc1cc(C#Cc2c(-c3cncn3C)n(C)c3ccc(-c4ccc5[nH]ccc5c4)cc23)cc(OC)c1	H9c2 TAG inh 93 | H9c2 TAG conf 92
COc1ccccc1[C@H]1C(c2cccc(C)c2)=NN(c2ccccc2)[C@@H]1CO	H9c2 TAG inh 72 (no result: APJ antagonist, APJ agonist) | H9c2 TAG conf inactive
COC(=O)C=C1CCC2C3CCC4=CC(=O)C(Br)CC4(C)C3C(=O)CC12C (centres undefined)	H9c2 TAG inh 63 (no result: APJ antagonist, APJ agonist) | H9c2 TAG conf 85
CCC1=C(OC(=O)N(CC)CC)N2C(=O)OC(=NCC(=O)OC)[C@]2(Cc2ccccc2)[C@H]2C1=CC[C@H]1C(=O)NC(=O)[C@H]12	none
O=C1c2ccccc2S(=O)(=O)c2cc(C(=O)N3CCC(N4CCCC4)CC3)ccc21	none (no result: H9c2 TAG inh)
O=C(/C=C/c1ccccc1)Oc1cccc2cccnc12	H9c2 TAG inh 50 | H9c2 TAG conf inactive
O=[N+]([O-])c1cc([N+](=O)[O-])c2nonc2c1Nc1ccccc1O	none (no result: H9c2 TAG inh)
Cc1c(P(=S)(c2ccccc2)c2ccccc2)[n+]2ccccc2n1C/C=C/c1ccccc1	H9c2 TAG inh 83 (no result: APJ antagonist, APJ agonist, CCR6 antag, EBI2 block) | H9c2 TAG conf 90
O=C(O)c1ccccc1C(=O)Nc1ccc(Oc2ccccc2)cc1	none
CCOC(=O)Cc1cn(C(=O)OC(C)(C)C)c2ccccc12	none
COc1ccc2cc3cc(C(=O)NCCc4ccc(OC)c(OC)c4)oc3nc2c1	H9c2 TAG inh 67 | H9c2 TAG conf 44
O=C(Nc1cc(S(=O)(=O)N2CCOCC2)ccc1N1CCCCC1)c1ccccc1	none
CN1CCN(C(=O)c2ccc(CSc3ccc(Cl)cc3)cc2)CC1	none (no result: H9c2 TAG inh)
COc1cc(OC)cc(-c2c(C#Cc3ccsc3)c3cc(-c4ccc5[nH]ccc5c4)ccc3n2C)c1	none (no result: H9c2 TAG inh)
CC(=O)c1cn(CC(=O)Nc2ccccc2C(F)(F)F)c2ccccc12	none (no result: H9c2 TAG inh)
Cc1cccc(C(=O)N[C@H](C(=O)Nc2ncc(C)s2)C(C)C)c1	H9c2 TAG inh 65 | H9c2 TAG conf 93
C#CCN(C[C@H]1[C@H](OC(=O)NCc2ccccc2)[C@H](OC(=O)NCc2ccccc2)C[C@@H](C(=O)OC)[C@H]1C(=O)OC)S(=O)(=O)c1ccc(C)cc1	none (no result: APJ antagonist, APJ agonist, CCR6 antag)
Cc1cc(C)cc(OCC(O)CN2CCC(CN3C(=O)c4cccc5cccc(c45)C3=O)CC2)c1 (centres undefined)	none
CC(NC(=O)c1ccco1)C(=O)N1CCN(C(c2ccccc2)c2ccccc2)CC1 (centres undefined)	none
Cc1ccc(S(=O)(=O)N(C)CC(=O)O/N=C(\N)c2cccc(Br)c2)cc1	none (no result: H9c2 TAG inh)
COC(=O)C1=C(C)N(Cc2ccccc2)C(=NCc2ccc(OC)cc2)N[C@H]1c1ccccc1	H9c2 TAG inh 56 | H9c2 TAG conf inactive
Cc1ccc(S(=O)(=O)N2CCCCC2)cc1NC(=O)Cn1cnnn1	none
O=C(N/N=C/c1ccc(O)cc1)c1cccc(C(F)(F)F)c1	none
Cc1ccc(C)c(Oc2cc(NN3CCCCC3)c([N+](=O)[O-])cc2[N+](=O)[O-])c1	none
C#CCOCCOCCOCCNc1nc(N2CCN(C(=O)[C@H](CCCCN)n3cc([C@@H](N)CO)nn3)CC2)nc(N2CCN(C(=O)[C@H](CCCCN)n3cc([C@@H](N)CC(C)C)nn3)CC2)n1	H9c2 TAG inh 70 | H9c2 TAG conf inactive
COc1cc(CN2C[C@@H](CO)O[C@@H](n3cnc4c(N(C)C)ncnc43)C2)cc(OC)c1OC	none (no result: APJ antagonist, APJ agonist, CCR6 antag)
Cc1ccc2[nH]c(-c3ccccc3)cc(=O)c2c1	H9c2 TAG inh 53 | H9c2 TAG conf 58
O=C(NCc1nnnn1-c1ccc(F)cc1)c1ccc([N+](=O)[O-])o1	H9c2 TAG inh 65 | H9c2 TAG conf 82
CSc1nc(N(C)NC(=O)c2ccccc2)c2ccccc2n1	H9c2 TAG inh 57 | H9c2 TAG conf 62
CC(C)=CCC/C(C)=C/CNC(=O)C[C@H]1C[C@H](C(=O)N2CCCCC2)[C@@]2(CCc3ccccc3)c3[nH]c4cc(-c5ccco5)ccc4c3CCN2C1=O	H9c2 TAG inh 69 (no result: APJ antagonist, APJ agonist) | H9c2 TAG conf 92
Cc1csc(NC(=O)c2nn(C)c(C)c2[N+](=O)[O-])n1	none
O=C(c1ccoc1)N1CCN(c2cc(-c3ccncc3)nc3cc(-c4cccc(Cl)c4)nn23)CC1	H9c2 TAG inh 63 (no result: APJ antagonist, APJ agonist, CCR6 antag) | H9c2 TAG conf 49
Oc1ccc(Nc2nc(NCC3CCCO3)c3ccccc3n2)cc1 (centres undefined)	H9c2 TAG inh 50 | H9c2 TAG conf inactive
CC(C)C[C@H](CO)N(Cc1ccccc1)S(=O)(=O)N(Cc1ccccc1)[C@@H](CO)CC(C)C	H9c2 TAG inh 56 | H9c2 TAG conf 46
CC(C)OC(=O)CSc1nnc(-c2ccc(O)cc2)n1Cc1ccccc1	none
O=C(c1cc2ccccc2o1)N1CCOCC1	none
CSc1ccc(CN2CCC(C)(Oc3ccccc3F)C2)cc1 (centres undefined)	none (no result: APJ antagonist, APJ agonist, CCR6 antag)
CC(C)NS(=O)(=O)c1ccc(CCC(=O)Nc2cc(Cl)ccc2Oc2ccccc2)cc1	H9c2 TAG inh 52 | H9c2 TAG conf inactive
O=C(Nc1ccc2c(c1)OCO2)c1ccccc1	none (no result: H9c2 TAG inh)
COc1ccc(NC(=S)N(CCC(C)C)C2CCN(C(C)C)CC2)cc1	none (no result: H9c2 TAG inh)
COc1ccc(-c2nc3ccc(Cl)cn3c2NC2CCCCC2)cc1SC1CCCCC1	H9c2 TAG inh 63 | H9c2 TAG conf 70
COc1ccc(C(=O)Nc2ccccc2C(=O)NCc2ccco2)cc1OC	none (no result: H9c2 TAG inh)
O=C1NC(c2cccc3ccccc23)Nc2ccc(Cl)cc21 (centres undefined)	H9c2 TAG inh 52 (no result: APJ antagonist, APJ agonist) | H9c2 TAG conf inactive
Cc1ccc(C(=O)O)cc1S(=O)(=O)Nc1ccccc1C(=O)NC1CC1	none
CC(C)C[C@H]1CNC(=S)N1CC1CCCN1C[C@H](CC(C)C)N1C[C@H](CC(C)C)N(CC2CCCCCC2)C1=S (some centres undefined)	H9c2 TAG inh 62 (no result: APJ antagonist, APJ agonist) | H9c2 TAG conf 55
COc1ccccc1-c1cccc([C@@H]2C[C@H]3[C@@H](CN2)CON3C)c1	none (no result: APJ antagonist, APJ agonist)

Assay outcomes (PubChem)
